This is a sample that favours compounds with a hit; in the whole collection about 6.4% have one here.
H69AR inhibit: growth inhibitors of human H69AR lung tumor cells; H69AR lung tumor viability, ATP luminescence, 72 h; stronger effect = lower value; 6% of 85,000 active; viability, % at 10 µM;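 active means viability at or below 40%; inactive means viability above 40%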;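 further: multidrug resistant small cell line overexpressing MRP-1 efflux transporter; 100% = mean luminescence of untreated control wells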
Lung fibro prol: blocks proliferation of human lung fibroblasts. LL 47 human lung fibroblast viability, ATP luminescence; stronger effect = lower value. 1.1% of 85,000 active. AID 719. viability, % at 10 µM;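 active means viability at or below 50% in the single dose screen; inactive means viability above 50%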;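 further: compound exposure lasted 72 h before the ATP readout; 100% = median luminescence of untreated cell-only wells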
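Benchmarks: Cell-only wells, no compound | Test system: LL 47 human lung fibroblasts, passage 12 or lower | Input: 1,150 cells/well | Measured by: CellTiter-Glo luminescence measuring cellular ATP | Medium: IMEM, 15% FBS supplement | Schedule: Overnight attachment after seeding, then 72 h compound exposure at 37 °C | Doses: Compound addition at 0.1% DMSO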
Ecoli WT expand: E. coli BW25113 growth inhibition, expanded screen; growth inhibition, % at 100 µM; 0.15% of 98,000 active; AID 710; OD600 absorbance;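 active means growth inhibition above about 50% at one test dose, limit read from the data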;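 further: growth measured after 20 h incubation at 37 °C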
HUVEC prolif 384: human endothelial cell proliferation inhibition; viability, % at 10 µM (by protocol); HUVEC proliferation, CellTiter-Glo luminescence, 72 h; stronger effect = lower value; 1.1% of 86,000 active;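 active means viability at or below 30%; inactive means viability above 30%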;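 further: 100% = median luminescence of DMSO-only cell control wells on each plate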
Jurkat tox 60K: cytotoxicity toward Jurkat cells | AID 463 | Jurkat E6.1 viability, ATP luminescence, 48 h | inhibition, % at 4 µM | 1.2% of 56,000 active;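 active means inhibition above the mean inhibition of all tested compounds plus 3 SD, cut at about 28% in these data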
Ecoli tolC: E. coli tolC mutant growth inhibition | E. coli BW25113 tolC mutant growth, OD615 | growth inhibition, % at 10 µM (by protocol) | 2.2% of 65,000 active | AID 573;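 active means growth inhibition at or above a cutoff equal to the mean over every tested compound plus 3 SD, cut at about 60% in these data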;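 further: growth measured after 20 h incubation at 37 °C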
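Test system: tolC-deleted E. coli BW25113 | Medium: LB with kanamycin 50 µg/mL | Compound dosing: Single concentration, 10 µM final per compound | Schedule: 37 °C, 20 h exposure | Measured by: OD at 615 nm | Evaluation: Percent growth inhibition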
An asterisk follows results filed as active.

`COc1cccc(C2=CC(c3ccc(OC)c(OC)c3OC)n3nnnc3N2)c1` (centres undefined) gave H69AR inhibit 7.6*, Lung fibro prol 79, Ecoli WT expand -2, HUVEC prolif 384 85, Jurkat tox 60K 23 and Ecoli tolC 7.
`OCCN1CCN(c2nc(-c3ccccc3)nc3c2oc2ccccc23)CC1` gave H69AR inhibit 24*, Lung fibro prol 20*, Ecoli WT expand -2, HUVEC prolif 384 12*, Jurkat tox 60K 11 and Ecoli tolC 25.
`CCN(CC)CCNC1=NCCn2c1cc1cc(OC)ccc12` gave H69AR inhibit 52, Lung fibro prol 81, Ecoli WT expand 4 and HUVEC prolif 384 83.
Screening CCOC(=O)c1c(NCC2CCCO2)c2ccccc2[nH]c1=O (centres undefined) returned H69AR inhibit 102, Lung fibro prol 100, Ecoli WT expand 5 and HUVEC prolif 384 97.
`Cc1cccc(OCc2nc(-c3ccccn3)n[nH]2)c1` gave H69AR inhibit 34*, Lung fibro prol 100, Ecoli WT expand 10 and HUVEC prolif 384 78.
For O=C(C1CCCN(S(=O)(=O)Cc2ccccc2)C1)N1CCc2ccccc21 (centres undefined) the results were H69AR inhibit 64, Lung fibro prol 101, Ecoli WT expand -7, HUVEC prolif 384 94 and Ecoli tolC 4.
For COc1cc(-c2nc3ccccc3s2)ccc1O the results were H69AR inhibit 40*, Lung fibro prol 90, Ecoli WT expand 21 and HUVEC prolif 384 50.
For CCOC(=O)C1=C(C)N=c2s/c(=C3\C(=O)Nc4ccccc43)c(=O)n2C1c1ccc2c(c1)OCO2 (centres undefined) the results were H69AR inhibit 27*, Lung fibro prol 91, Ecoli WT expand -16, HUVEC prolif 384 73, Jurkat tox 60K -2 and Ecoli tolC 10.
Screening Cc1cccc(NC(=O)c2c(O)c3cccc4c3n(c2=O)CCC4)n1 returned H69AR inhibit 85, Lung fibro prol 100, Ecoli WT expand 3, HUVEC prolif 384 103, Jurkat tox 60K -5 and Ecoli tolC -1.
Cc1nc2sc3c(c2c2nc(-c4ccco4)nn12)CCCC3 was read as H69AR inhibit 9.1*, Lung fibro prol 73, Ecoli WT expand -8, HUVEC prolif 384 66, Jurkat tox 60K 8 and Ecoli tolC 10.
Screening C=CCn1c(SCC(=O)Nc2ccc3c(c2)CCC3)nnc1-c1cccs1 returned Ecoli WT expand 2, Jurkat tox 60K -2 and Ecoli tolC 77*.
Screening N=c1cc(C2(O)CCCCC2)n2c(nc3ccccc32)s1 returned H69AR inhibit 6.8*, Lung fibro prol 96, Ecoli WT expand 6, HUVEC prolif 384 65 and Ecoli tolC -2.
For COC(=O)c1cc(COc2ccc3c4c(c(=O)oc3c2)CCCC4)c(C)o1 the results were H69AR inhibit 84, Lung fibro prol 110, Ecoli WT expand -1, HUVEC prolif 384 92, Jurkat tox 60K 9 and Ecoli tolC -1.
CCOC(=O)c1ccc2nc(NC(=O)c3cccs3)sc2c1 was read as H69AR inhibit 38*, Lung fibro prol 88, Ecoli WT expand -11, HUVEC prolif 384 75 and Ecoli tolC 11.
For Cc1cccc(C)c1NC(=O)CSc1nnc([C@@H]2CCCN2C(=O)OC(C)(C)C)o1 the results were H69AR inhibit 89, Lung fibro prol 99, Ecoli WT expand -10, HUVEC prolif 384 98 and Ecoli tolC -6.
Screening Cn1c(=O)c2c(nc(Oc3ccc4c(c3)OCO4)n2Cc2ccc(Cl)cc2)n(C)c1=O returned H69AR inhibit 12*, Ecoli WT expand -4, HUVEC prolif 384 12*, Jurkat tox 60K 4 and Ecoli tolC -5.
CCOC(=O)C1CN(S(=O)(=O)c2ccc(C)cc2)CCN1S(=O)(=O)c1ccc(C)cc1 (centres undefined) was read as H69AR inhibit 85, Lung fibro prol 97, Ecoli WT expand -7, HUVEC prolif 384 107, Jurkat tox 60K 6 and Ecoli tolC 28.
`Clc1ccc2c(c1)C(N1CCNCC1)Cc1ccccc1S2` (centres undefined) gave H69AR inhibit 2.0*, Lung fibro prol 2.4* and HUVEC prolif 384 2.3*.
`Cn1c(NC(=O)c2ccccc2)cc(=O)n(C)c1=O` gave H69AR inhibit 94, Lung fibro prol 97, Ecoli WT expand -2, HUVEC prolif 384 95, Jurkat tox 60K -8 and Ecoli tolC -23.
`N#CC(C#N)=c1ccc2c(c1)NC1(CCCCC1)N=2` gave H69AR inhibit 1.1*, Lung fibro prol 7.4*, Ecoli WT expand 1, HUVEC prolif 384 28*, Jurkat tox 60K 42* and Ecoli tolC -16.
Cc1c(C(N)=O)sc2nc(-c3ccccc3)cn12 was read as H69AR inhibit 95, Lung fibro prol 94, Ecoli WT expand 8, HUVEC prolif 384 83, Jurkat tox 60K -1 and Ecoli tolC 2.
For COc1cccc(=O)c2c(C)n(-c3cc(C)cc(C)c3)c(C)c12 the results were Ecoli WT expand -10.
Screening S=C(Nc1ccccn1)c1ccccn1 returned H69AR inhibit 1.3*, Lung fibro prol 84, Ecoli WT expand 29, HUVEC prolif 384 84, Jurkat tox 60K 0 and Ecoli tolC -5.
`Cc1ccc(C2NC(=O)NC(O)(C(F)(F)F)C2C(=O)c2cccs2)o1` (centres undefined) gave H69AR inhibit 104, Lung fibro prol 98, HUVEC prolif 384 17*, Jurkat tox 60K -4 and Ecoli tolC -7.
COc1ccc(OC)c(C2=NOC(C(=O)Nc3ccccc3SC)C2)c1 (centres undefined) was read as H69AR inhibit 89, Lung fibro prol 91, Ecoli WT expand -9 and HUVEC prolif 384 96.
`Cc1cc(C(=O)CSc2nnnn2-c2ccccc2)c(C)n1CCc1ccccc1` gave H69AR inhibit 19*, Lung fibro prol 84, Ecoli WT expand -9 and HUVEC prolif 384 60.
For c1cncc(CNc2ccc3c(c2)OCO3)c1 the results were H69AR inhibit 80, Lung fibro prol 94, Ecoli WT expand 13 and HUVEC prolif 384 94.
For Fc1ccc(-c2cc(C(F)(F)F)nc(NCC3CCCO3)n2)cc1 (centres undefined) the results were H69AR inhibit 97, Lung fibro prol 100, Ecoli WT expand 0, HUVEC prolif 384 85, Jurkat tox 60K 0 and Ecoli tolC 100*.
`Cc1ccc(SCc2[nH]nc3c2C(c2ccc(C)o2)C(C#N)=C(N)O3)cc1` (centres undefined) gave Ecoli WT expand -1 and Ecoli tolC 21.
Screening Cc1nc2nc(-c3ccco3)[nH]n2c(=O)c1Cc1ccccc1 returned H69AR inhibit 94, Lung fibro prol 105, Ecoli WT expand 2, HUVEC prolif 384 92, Jurkat tox 60K 2 and Ecoli tolC 72*.
Screening O=S(=O)(c1ccc2c(c1)OCCO2)N1CCC(n2cnc3cc(F)ccc32)CC1 returned H69AR inhibit 68, Lung fibro prol 92, Ecoli WT expand -12, HUVEC prolif 384 96, Jurkat tox 60K 17 and Ecoli tolC 36.
`O=S(=O)(Nc1cccc2cccnc12)c1ccc(S(=O)(=O)N2CCCC2)cc1` gave H69AR inhibit 6.0*, Lung fibro prol 57, Ecoli WT expand -4, HUVEC prolif 384 54, Jurkat tox 60K 11 and Ecoli tolC 81*.
For Cc1ccc(-c2nnc(N3CCN(S(C)(=O)=O)CC3)c3ccccc23)cc1 the results were H69AR inhibit 82, Lung fibro prol 87, Ecoli WT expand 2, HUVEC prolif 384 82, Jurkat tox 60K -1 and Ecoli tolC 34.
